Reference: ChEMBL document CHEMBL1148971, “Bioactive rearranged and halogenated semisynthetic derivatives of the marine natural product sarcophine” (J Nat Prod, 2004)
The source made the active and inactive calls. No cut-off for these calls is given here.

What was measured:
Type in all cases: functional, cell-based
+SA cell [1] = test: Antiproliferative activity against mouse +SA cells assessed as decrease in cell growth up to 100 uM after 4 days by MTT assay
Method in brief: (§1)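 Highly malignant +SA mouse mammary epithelial cells were grown in serum-free medium with 10 ng/mL EGF and 10 µg/mL insulin as mitogens. Cells were seeded at 5 × 10^4 cells/well, 6 wells per group, and fed medium containing compound over 0.01-1000 µM for 4 days. Viable cell number was read by MTT colorimetric assay and reported as mean cell count/well + SEM.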

+SA cell [2] = test: Antiproliferative activity against mouse +SA cells assessed as decrease in cell growth at 0 to 10 uM after 4 days by MTT assay; method in brief: as §1
+SA cell [3] = test: Antiproliferative activity against mouse +SA cells assessed as decrease in cell growth at 100 to 1000 uM after 4 days by MTT assay; method in brief: as §1

| SMILES | Activity (+SA cell [1]) | Activity (+SA cell [2]) | Activity (+SA cell [3]) |
| --- | --- | --- | --- |
| CC1=C2CC/C(C)=C/CC/C(C)=C/CC/C(C)=C/[C@@H]2OC1=O | Active | – | – |
| CC1=C2CC/C(C)=C/CC[C@@H](C)C(=O)CC/C(C)=C/[C@@H]2OC1=O | inactive | – | – |
| CC1=C2CC/C(C)=C/CC[C@]3(C)O[C@H]3CC/C(C)=C/[C@@H]2OC1=O | – | inactive | Active |
| CC1=C2CC[C@H](C)[C@H]3CC[C@](C)(O)[C@H](CC/C(C)=C/[C@@H]2OC1=O)O3 (mixture of isomers) | inactive | – | – |
| CC1=C2CC[C@@](C)(O)CCC[C@](C)(O)[C@@H]3CC[C@@](C)(C[C@@H]2OC1=O)O3 (relative stereo) | inactive | – | – |
| CC1=C2CC[C@H](C)[C@@H]3CC[C@](C)(O)[C@H](CC/C(C)=C/[C@@H]2OC1=O)O3 (relative stereo) | inactive | – | – |
| CC1=C2CC[C@H](C)[C@@H]3CC[C@](C)(O)[C@H](CC[C@@](C)(O)C[C@@H]2OC1=O)O3 (relative stereo) | inactive | – | – |
| CC1=C2CC[C@]3(C)O[C@@H](CC/C(C)=C/[C@@H]2OC1=O)[C@@](C)(O)CC[C@@H]3Br (relative stereo) | Active | – | – |
| CC1=C2CC[C@]3(C)O[C@@H](CC/C(C)=C/[C@@H]2OC1=O)[C@@](C)(O)CC[C@H]3Br (relative stereo) | inactive | – | – |
